Source: ChEMBL document CHEMBL1777718, “Synthesis and cytotoxicity of 17a-aza-D-homo-androster-17-one derivatives” (Bioorg Med Chem Lett, 2011)

Assays:
[1] = test system: HeLa; experiment: Cytotoxicity against human HeLa cells assessed as reduction in optical density by MTT assay relative to control; assay type: functional, cell-based
In short: (§1)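 MTT assay read as optical density. IC50 is the concentration that cut optical density of treated cells by 50% relative to untreated cells. Values are means of three independent determinations.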

[2] = Cytotoxicity against human SMMC-7404 cells assessed as reduction in optical density by MTT assay relative to control; assay type: functional, cell-based; in short: as §1

Row | Structure (SMILES) | IC50 [1] [µM] | IC50 [2] [µM]
1 | C[C@]12CCC(O)C=C1C(O)C[C@@H]1[C@@H]2CC[C@]2(C)NC(=O)CC[C@@H]12 (stereo partly drawn) | 18.8 | > 200
2 | CC(=O)O[C@H]1CC[C@@]2(C)C(=CC[C@@H]3[C@@H]2CC[C@]2(C)NC(=O)CC[C@@H]32)C1 | 37.6 | > 200
3 | C[C@]12CCC(=O)C=C1C(=O)C[C@@H]1[C@@H]2CC[C@]2(C)NC(=O)CC[C@@H]12 | 102 | > 200
4 | C[C@]12CC/C(=N/O)C=C1/C(=N\O)C[C@@H]1[C@@H]2CC[C@]2(C)NC(=O)CC[C@@H]12 | 15.1 | > 200
5 | C[C@]12CC/C(=N\NC(N)=S)C=C1/C(=N\NC(N)=S)C[C@@H]1[C@@H]2CC[C@]2(C)NC(=O)CC[C@@H]12 | 28.8 | 80.5
6 | C[C@]12CCC(O)CC1C(O)C[C@@H]1[C@@H]2CC[C@]2(C)NC(=O)CC[C@@H]12 (stereo partly drawn) | 14 | 124
7 | C[C@]12CC[C@H](O)CC1=CC[C@@H]1[C@@H]2CC[C@]2(C)NC(=O)CC[C@@H]12 | 65.9 | > 200
8 | C[C@]12CC/C(=N/O)CC1/C(=N\O)C[C@@H]1[C@@H]2CC[C@]2(C)NC(=O)CC[C@@H]12 (stereo partly drawn) | 75.7 | 184
9 | C[C@]12CCC(=O)CC1C(=O)C[C@@H]1[C@@H]2CC[C@]2(C)NC(=O)CC[C@@H]12 (stereo partly drawn) | 53.6 | 60.8
